Values belong to the molecule of their own block, whether it stands above or below them. Activity calls are given as the source filed them. The rule behind the calls is not given here.
Experiments:
HUVEC [1] = assay: Immunomodulatory activity in HUVEC assessed as inhibition of IFNgamma-induced MHC-1 expression at 10 uM pretreated for 1 hr followed by IFNgamma stimulation and measured after 48 hrs by immunostaining based flow cytometry relative to control; format: functional, Homo sapiens; set-up: scale not given: the % may be the effect or the level left
In short: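 Cultured vascular endothelial cells were stimulated with IFNγ to upregulate MHC molecules (MHC class I, class II, HLA-E) in the presence of the test compound at 10 μM. Surface expression of MHC was then quantified by flow cytometry.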

HUVEC [2] = assay: Immunomodulatory activity in HUVEC assessed as inhibition of IFNgamma-induced HLA-E expression at 10 uM pretreated for 1 hr followed by IFNgamma stimulation and measured after 48 hrs by immunostaining based flow cytometry relative to control; format: functional
In short: (§1)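 Endothelial cells were stimulated with IFNγ to upregulate MHC class II and HLA-E in the presence of test agent at 10 μM. Surface expression was measured by flow cytometry.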

HUVEC [3] = assay: Immunomodulatory activity in HUVEC assessed as inhibition of IFNgamma-induced MICA expression at 10 uM pretreated for 1 hr followed by IFNgamma stimulation and measured after 48 hrs by immunostaining based flow cytometry relative to control; format: functional
HUVEC [4] = assay: Immunomodulatory activity in HUVEC assessed as inhibition of IFNgamma-induced HLA-DR expression at 10 uM pretreated for 1 hr followed by IFNgamma stimulation and measured after 48 hrs by immunostaining based flow cytometry relative to control; format: functional; in short: as §1
HUVEC [5] = assay: Immunomodulatory activity in HUVEC assessed as inhibition of TNFalpha-induced VCAM1 expression at 5 to 50 uM measured by ELISA relative to control; format: functional, Homo sapiens
In short: (§2)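 Cell-based ELISA on cultured vascular endothelial cells quantifying surface molecules. Cells were stimulated with TNF to induce VCAM-1 and MICA, or with IFNγ to induce MHC class I. Test agents were present at 5, 25 and 50 μM.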

HUVEC [6] = assay: Reduction in basal MICA expression in HUVEC at 10 uM measured after 1 hr by immunostaining based flow cytometry; format: ADME, cell-based; set-up: scale not given: the % may be the effect or the level left; conditions: human
HUVEC [7] = assay: Immunomodulatory activity in HUVEC assessed as inhibition of TNFalpha-induced MICA expression at 5 to 50 uM measured by ELISA relative to control; format: functional, Homo sapiens; in short: as §2
HUVEC [8] = assay: Immunomodulatory activity in HUVEC assessed as inhibition of IFNgamma-induced MHC1 expression at 5 to 50 uM measured by ELISA relative to control; format: functional, Homo sapiens; in short: as §2
HUVEC [9] = assay: Effect on HLA-DR expression in HUVEC at 10 uM measured after 1 hr by immunostaining based flow cytometry; format: ADME, cell-based; conditions: human
HUVEC [10] = assay: Effect on HLA-E expression in HUVEC at 10 uM measured after 1 hr by immunostaining based flow cytometry; format: ADME, cell-based; conditions: human
HUVEC [11] = assay: Effect on MHC-1 expression in HUVEC at 10 uM measured after 1 hr by immunostaining based flow cytometry; format: ADME, cell-based; conditions: human

SMILES: O.O=P(O)(O)C(O)(Cn1ccnc1)P(=O)(O)O [ZOLEDRONIC ACID]
- Activity (HUVEC [1]): 67%

SMILES: COc1cc(C2Oc3c(OC)cc4c(=O)c5ccccc5oc4c3OC2CO)ccc1O (configuration not stated)
- Activity (HUVEC [2]; Homo sapiens): inactive
- Activity (HUVEC [3]; Homo sapiens): inactive
- Activity (HUVEC [4]; Homo sapiens): inactive
- Activity (HUVEC [1]; Homo sapiens): inactive

- Activity (HUVEC [6]): 25%
SMILES: COc1c(O)ccc2c(=O)c3c(O)cc4c(c3oc12)C(C)(C)C(C)O4 (configuration not stated)
- inhibition (INH) (HUVEC [5]): >50%
- Activity (HUVEC [2]): 40%
- inhibition (INH) (HUVEC [7]): <10%
- inhibition (INH) (HUVEC [8]): 10 - 25%
- Activity (HUVEC [9]): Non-Toxic
- Activity (HUVEC [3]): 24%
- Activity (HUVEC [4]): 25%
- Activity (HUVEC [10]): Non-Toxic
- Activity (HUVEC [11]): Non-Toxic

SMILES: COc1cc(-c2ccccc2)cc2c1C[C@H](O)C(C)(C)O2
- Activity (HUVEC [2]; Homo sapiens): inactive
- Activity (HUVEC [3]; Homo sapiens): inactive
- Activity (HUVEC [4]; Homo sapiens): inactive
- Activity (HUVEC [1]; Homo sapiens): inactive

SMILES: COc1cc2oc3cc(O)cc(O)c3c(=O)c2c2c1OC(C)(C)C=C2
- Activity (HUVEC [2]; Homo sapiens): inactive
- Activity (HUVEC [3]; Homo sapiens): inactive
- Activity (HUVEC [4]; Homo sapiens): inactive
- Activity (HUVEC [1]; Homo sapiens): inactive

SMILES: COc1cc(-c2ccccc2)cc2c1C[C@@H](C(C)(C)O)O2
- Activity (HUVEC [2]; Homo sapiens): inactive
- Activity (HUVEC [3]; Homo sapiens): inactive
- Activity (HUVEC [4]; Homo sapiens): inactive
- Activity (HUVEC [1]; Homo sapiens): inactive

Source: ChEMBL document CHEMBL4145656, “Additional Insights into Hypericum perforatum Content: Isolation, Total Synthesis, and Absolute Configuration of Hyperbiphenyls A and B from Immunomodulatory Root Extracts” (J Nat Prod, 2018)
